Experimental data: paper PMC11261338 (RSC Advances, 2024)

Legend:
[1] = system: myoblast cells (C2C12); assay: MTT assay, IC50 against myoblast cells; type: cell-based; details: C2C12, 48 h, read-out: IC50 (μM) C2C12
In short: (§1)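 Cells kept at 37 °C, 5% CO2: AGS in RPMI-1640 and C2C12 in DMEM, each with 10% FBS, 0.25 μg mL−1 amphotericin B and 25 μg mL−1 gentamicin. 5000 cells/well were seeded for 12 h, then given test compound at 1000, 100, 10, 1 and 0.1 μM for 48 h. Untreated cells served as controls.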

[2] = system: myoblast cells (C2C12); assay: MTT cell viability of normal myoblast cells at a single concentration; type: cell-based, human; details: DHPM 10 μM, 48 hours
In short: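 C2C12 myoblasts were grown in DMEM with 10% FBS, amphotericin B and gentamicin at 37 °C, 5% CO2, and seeded at 5000 cells/well for 12 h. Test compound was applied at 10 μM for 48 h. Cells were washed with PBS, given 0.5 mg mL−1 MTT in PBS for 90 min at 37 °C, and the formazan was dissolved in DMSO with 30 min agitation in the dark. A570 was read, in triplicate.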

[3] = system: AGS (gastric adenocarcinoma) cells; assay: MTT assay, IC50 against gastric cancer cells; type: cell-based; details: 48 h, read-out: IC50 (μM) AGS
In short: as §1

[4] = system: MCF-7 (mammary carcinoma) cells; assay: MTT assay, IC50 against breast cancer cells; type: cell-based; details: Homo sapiens, MCF7, 48 h, read-out: IC50 (μM) MCF-7
In short: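 MCF-7 cells grown in DMEM with human insulin (10 μg mL−1), 10% FBS, amphotericin B and gentamicin at 37 °C, 5% CO2. Seeded at 5000 cells per well for 12 h, then exposed 48 h to the test compound at 0.1, 1, 10, 100 and 1000 μM, with untreated controls. PBS wash, 0.5 mg mL−1 MTT for 90 min at 37 °C, DMSO solubilisation, A570.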

Row | SMILES | IC50 [1] | viability (%) of myoblast cells (C2C12) [2] | IC50 [3] | IC50 [4]
1 | CCCCCCCC/C=C\CCCCCCCCOC(=O)C1=C(C)NC(=O)NC1c1cccc(O)c1 (stereo not shown) [10c, (Z)-Octadec-9-enyl 4-(3-hydroxyphenyl)-6-methyl-2-oxo-1,2,3,4-tetrahydropyrimidine-5-carboxylate] | 18.4 ± 10.5 µM | ~70% | 12.1 ± 0.4 µM | 2.3 ± 0.4 µM
2 | CCCCCCCC/C=C\CCCCCCCCOC(=O)C1=C(C)NC(=S)NC1c1ccccc1O (stereo not shown) [11b, (Z)-Octadec-9-enyl 4-(2-hydroxyphenyl)-6-methyl-2-thioxo-1,2,3,4-tetrahydropyrimidine-5-carboxylate] | 88.5 ± 6.4 µM |  | 20.2 ± 2.1 µM | 10.1 ± 1.3 µM
3 | CCCCCCCC/C=C\CCCCCCCCOC(=O)C1=C(C)NC(=S)NC1c1cccc(O)c1 (stereo not shown) [11c, (Z)-Octadec-9-enyl 4-(3-hydroxyphenyl)-6-methyl-2-thioxo-1,2,3,4-tetrahydropyrimidine-5-carboxylate] | 446 ± 84.2 µM |  | 125 ± 6.2 µM | 28.4 ± 7 µM
4 | CCCCCCCC/C=C\CCCCCCCCOC(=O)C1=C(C)NC(=S)NC1c1cccc(Cl)c1 (stereo not shown) [11f, (Z)-Octadec-9-enyl 4-(3-chlorophenyl)-6-methyl-2-thioxo-1,2,3,4-tetrahydropyrimidine-5-carboxylate] | 307 ± 143 µM |  | 146 ± 25.9 µM | 8.8 ± 8.3 µM
5 | CCCCCCCC/C=C\CCCCCCCCOC(=O)C1=C(C)NC(=S)NC1c1ccc(C)cc1 (stereo not shown) [11h, (Z)-Octadec-9-enyl 6-methyl-2-thioxo-4-(p-tolyl)-1,2,3,4-tetrahydropyrimidine-5-carboxylate] | 362 ± 12.6 µM |  | 126 ± 4.6 µM | 39.2 ± 4.9 µM
6 | CCCCCCCC/C=C\CCCCCCCCOC(=O)C1=C(C)NC(=S)NC1c1ccc(OC)cc1 (stereo not shown) [11i, (Z)-Octadec-9-enyl 4-(4-methoxyphenyl)-6-methyl-2-thioxo-1,2,3,4-tetrahydropyrimidine-5-carboxylate] | 166 ± 8.9 µM |  | 101.8 ± 0.6 µM | 16.4 ± 2.7 µM
7 | CCOC(=O)C1=C(C)NC(=S)NC1c1cccc(O)c1 (stereo not shown) [Monastrol, reference compound] | 35.5 ± 6.4 µM |  | 40 ± 6.2 µM | 25.6 ± 7.3 µM
